Data reported in ChEMBL document CHEMBL4251564, “Development of noviomimetics that modulate molecular chaperones and manifest neuroprotective effects” (Eur J Med Chem, 2018).
The source made the active and inactive calls. The rule behind the calls is not given here.

Key:
Format in all cases: cell-based
[1] = species on record: Rattus norvegicus; assay: Inhibition of HSP90 in rat 50B11 cells transfected with human HSPA1A promoter assessed as induction of human Hsp70 expression at 10 to 1000 nM incubated for 16 hrs by luciferase reporter gene assay
[2] = species on record: Rattus norvegicus; assay: Inhibition of HSP90 in rat 50B11 cells assessed as increase in Hsp70 protein expression at 0.03 to 3 uM after 24 hrs by immunoblot assay
Summary of the method: (§1)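 Nontransfected 50B11 cells exposed 24 h to compound, with DMSO as negative control. Hsp70 detected by immunoblot; densitometry reports fold induction over DMSO. Mean ±SEM, n >2.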

[3] = species on record: Rattus norvegicus; assay: Inhibition of HSP90 in rat 50B11 cells assessed as increase in Hsp70 protein expression at 1 uM after 24 hrs by immunoblot assay; summary of the method: as §1
[4] = species on record: Rattus norvegicus; assay: Inhibition of HSP90 in rat 50B11 cells assessed as decrease in c-jun protein expression at 1 uM incubated for 24 hrs followed by 10% FBS exposure for 2 hrs by Western blot analysis
Summary of the method: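 50B11 cells held in serum-free medium 24 h to arrest cycle and lower c-Jun, then given vehicle or 1.0 μM compound for 24 h; c-Jun induced by 10% FBS medium for 2 h. Lysates immunoblotted for c-Jun with actin control; densitometry gives fold change normalized to serum-free-then-serum control. Mean ±SEM, n >2.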

[5] = species on record: Rattus norvegicus; assay: Inhibition of HSP90 in rat 50B11 cells assessed as improvement in mitochondrial bioenergetics by measuring suppression of H2O2-induced reduction in oxygen consumption rate at 1 uM after 24 hrs by XF96 extracellular flux analyzer based method
Summary of the method: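 50B11 cells seeded in high-glucose DMEM with 10% FBS; after 12 h switched to high-glucose DMEM with 1% FBS plus 1.0 μM compound or DMSO for 24 h, then stressed with 0.5 mM H2O2 for 2 h. Intact-cell OCR and ECAR read on XF96 extracellular flux analyzer; maximal respiratory capacity from FCCP response; significance versus H2O2 alone, p<0.05.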

In the case of `COc1cccc(COC2CCC(Oc3ccc(CCNC(C)=O)c(-c4cccc(F)c4)c3)CC2)c1` (configuration not stated), the inhibition [1] is reported as “Active”.

With `CC(=O)NCCc1ccc(OC2CCC(OCc3ccccc3)CC2)c(O)c1-c1cccc(F)c1` (configuration not stated) the inhibition [2] was “Active”.

`CC(=O)NCCc1ccc(OC2CCC(OCc3ccc(Cl)cc3)[C@@H](O)[C@H]2O)cc1-c1cccc(F)c1` (some centres not stated) was tested, and the inhibition [3] was “Active” and the inhibition [1] was “Active”.

For `CC(=O)NCCc1ccc(OC2CCC(OCc3ccc(Br)cc3)CC2)cc1-c1cccc(F)c1` (configuration not stated), the inhibition [1] was “Active”.

With `CO[C@@H]1[C@@H](O)[C@@H](O)[C@H](Oc2cc(-c3cccc(F)c3)c(CCNC(C)=O)cc2C)OC1(C)C` the inhibition [2] was “Active”.

`CC(=O)NCCc1c(O)cc(OC2CCC(OCc3ccccc3)CC2)cc1-c1cccc(F)c1` (configuration not stated) was tested, and the inhibition [4] was “Active” and the inhibition [2] was “Active”.

In the case of `CC(=O)NCCc1cc(C)c(OC2CCC(OCc3ccccc3C)CC2)cc1-c1cccc(F)c1` (configuration not stated), the inhibition [2] is reported as “inactive”.

For `COc1ccccc1COC1CCC(Oc2ccc(CCNC(C)=O)c(-c3cccc(F)c3)c2)CC1` (configuration not stated), the inhibition [3] was “Active”.

With `CC(=O)NCCc1ccc(O)cc1-c1cccc(F)c1` the inhibition [1] was “inactive”.

In the case of `CC(=O)NCCc1ccc(OC2CCC(OCc3ccc4ccccc4c3)CC2)cc1-c1cccc(F)c1` (configuration not stated), the inhibition [1] is reported as “Active”.

With `CC(=O)NCCc1ccc(OC2CCC(OCc3ccccc3Br)CC2)cc1-c1cccc(F)c1` (configuration not stated) the inhibition [3] was “Active” and the inhibition [1] was “Active”.

For `CO[C@@H]1[C@@H](O)[C@@H](O)[C@H](Oc2ccc(CCNC(C)=O)c(-c3cccc(F)c3)c2)OC1(C)C`, the inhibition [2] was “Active” and the inhibition [5] was “Active”.

`COc1cc(OC2CCC(OCc3ccc(Br)cc3)CC2)cc(-c2cccc(F)c2)c1CCNC(C)=O` (configuration not stated) was tested, and the inhibition [4] was “Active” and the inhibition [2] was “Active”.

In the case of `CC(=O)NCCc1ccc(OC2CCC(OCc3ccccc3C)CC2)c(O)c1-c1cccc(F)c1` (configuration not stated), the inhibition [2] is reported as “Active”.

For `COc1cc(OC2CCC(OCc3ccccc3)CC2)cc(-c2cccc(F)c2)c1CCNC(C)=O` (configuration not stated), the inhibition [2] was “Active”.

For `COc1ccccc1COC1CCC(Oc2ccc(CCNC(C)=O)c(-c3cccc(F)c3)c2O)CC1` (configuration not stated), the inhibition [2] was “Active”.

In the case of `CC(=O)NCCc1ccc(OC2CCC(OCc3ccccc3C)CC2)cc1-c1cccc(F)c1` (configuration not stated), the inhibition [1] is reported as “Active”.

With `CC(=O)NCCc1ccc(OC2CCC(OCc3ccc(Cl)cc3)CC2)c(O)c1-c1cccc(F)c1` (configuration not stated) the inhibition [2] was “Active”.

With `COc1cc(OC2CCC(OCc3ccccc3C)CC2)cc(-c2cccc(F)c2)c1CCNC(C)=O` (configuration not stated) the inhibition [2] was “Active”.

With `COc1ccccc1COC1CCC(Oc2cc(OC)c(CCNC(C)=O)c(-c3cccc(F)c3)c2)CC1` (configuration not stated) the inhibition [2] was “Active”.

With `CC(=O)NCCc1cc(C)c(OC2CCC(OCc3ccccc3)CC2)cc1-c1cccc(F)c1` (configuration not stated) the inhibition [2] was “inactive”.

`CC(=O)NCCc1ccc(OC2CCC(OCc3cccc(Cl)c3)CC2)cc1-c1cccc(F)c1` (configuration not stated) was tested, and the inhibition [1] was “Active”.

`CC(=O)NCCc1ccc(OC2CCC(OCc3ccccc3F)CC2)cc1-c1cccc(F)c1` (configuration not stated) was tested, and the inhibition [1] was “Active”.

In the case of `CC(=O)NCCc1ccc(OC2CCC(OCc3ccc(C(F)(F)F)cc3)CC2)cc1-c1cccc(F)c1` (configuration not stated), the inhibition [3] is reported as “inactive” and the inhibition [1] is reported as “Active”.

For `CC(=O)NCCc1c(O)cc(OC2CCC(OCc3ccc(Br)cc3)CC2)cc1-c1cccc(F)c1` (configuration not stated), the inhibition [2] was “Active”.

For `CC(=O)NCCc1ccc(OC2CCC(OCc3ccccc3)CC2)cc1-c1cccc(F)c1` (configuration not stated), the inhibition [5] was “Active” and the inhibition [1] was “Active”.

`CC(=O)NCCc1ccc(OC2CCC(OCc3ccc(Cl)cc3)CC2)cc1-c1cccc(F)c1` (configuration not stated) was tested, and the inhibition [3] was “inactive” and the inhibition [1] was “Active”.

With `CC(=O)NCCc1ccc(OC2CCC(OCc3ccc(Cl)cc3Br)CC2)cc1-c1cccc(F)c1` (configuration not stated) the inhibition [1] was “Active”.

With `CC(=O)NCCc1ccc(OC2CCC(OCc3ccc(F)cc3)CC2)cc1-c1cccc(F)c1` (configuration not stated) the inhibition [1] was “Active”.

With `CC(=O)NCCc1ccc(OC2C=CC(OCc3ccc(Cl)cc3)CC2)cc1-c1cccc(F)c1` (configuration not stated) the inhibition [3] was “Active” and the inhibition [1] was “Active”.

`COc1ccc(COC2CCC(Oc3ccc(CCNC(C)=O)c(-c4cccc(F)c4)c3)CC2)cc1` (configuration not stated) was tested, and the inhibition [1] was “Active”.

In the case of `COc1cc(C)ccc1COC1CCC(Oc2ccc(CCNC(C)=O)c(-c3cccc(F)c3)c2)CC1` (configuration not stated), the inhibition [1] is reported as “Active”.

In the case of `CC(=O)NCCc1ccc(OC2CCC(OCc3ccc(Br)cc3)CC2)c(O)c1-c1cccc(F)c1` (configuration not stated), the inhibition [4] is reported as “Active” and the inhibition [2] is reported as “Active”.

`CO[C@@H]1[C@@H](O)[C@@H](O)[C@H](Oc2cc(O)c(CCNC(C)=O)c(-c3cccc(F)c3)c2)OC1(C)C` was tested, and the inhibition [4] was “Active”.

`COc1ccccc1COC1CCC(Oc2cc(O)c(CCNC(C)=O)c(-c3cccc(F)c3)c2)CC1` (configuration not stated) was tested, and the inhibition [4] was “Active” and the inhibition [2] was “Active”.

With `CC(=O)Nc1cc2ccc(O)c(C)c2oc1=O` the inhibition [1] was “inactive”.

For `CC(=O)NCCc1c(O)cc(OC2CCC(OCc3ccc(Cl)cc3)CC2)cc1-c1cccc(F)c1` (configuration not stated), the inhibition [2] was “Active”.

For `CC(=O)NCCc1ccc(OC2CCC(OCc3ccc(C)cc3)CC2)cc1-c1cccc(F)c1` (configuration not stated), the inhibition [1] was “Active”.

For `CC(=O)NCCc1c(O)cc(OC2CCC(OCc3ccccc3C)CC2)cc1-c1cccc(F)c1` (configuration not stated), the inhibition [2] was “Active”.

In the case of `CC(=O)NCCc1ccc(OC2CCC(OCc3c(Cl)cccc3Cl)CC2)cc1-c1cccc(F)c1` (configuration not stated), the inhibition [3] is reported as “inactive” and the inhibition [1] is reported as “Active”.

With `CC(=O)NCCc1ccc(OC2CCC(OCc3ccccc3Cl)CC2)cc1-c1cccc(F)c1` (configuration not stated) the inhibition [3] was “Active” and the inhibition [1] was “Active”.

With `CC(=O)Nc1cc2ccc(OCc3ccccc3)c(C)c2oc1=O` the inhibition [1] was “inactive”.

For `COc1cc(Cl)ccc1COC1CCC(Oc2ccc(CCNC(C)=O)c(-c3cccc(F)c3)c2)CC1` (configuration not stated), the inhibition [3] was “inactive” and the inhibition [1] was “Active”.

With `CC(=O)NCCc1ccc(OC2CCC(OCc3ccc(C(C)(C)C)cc3)CC2)cc1-c1cccc(F)c1` (configuration not stated) the inhibition [1] was “Active”.

For `CC(=O)Nc1cc2ccc(OCc3ccc(Cl)cc3)c(C)c2oc1=O`, the inhibition [1] was “inactive”.

For `COc1ccccc1COc1ccc2cc(NC(C)=O)c(=O)oc2c1C`, the inhibition [1] was “inactive”.

With `COc1cc(OC2CCC(OCc3ccc(Cl)cc3)CC2)cc(-c2cccc(F)c2)c1CCNC(C)=O` (configuration not stated) the inhibition [4] was “Active”, the inhibition [2] was “Active” and the inhibition [5] was “Active”.

In the case of `CC(=O)NCCc1cc(C)c(OC2CCC(OCc3ccc(Br)cc3)CC2)cc1-c1cccc(F)c1` (configuration not stated), the inhibition [2] is reported as “inactive”.

With `COc1cc(O[C@@H]2OC(C)(C)[C@H](OC)[C@@H](O)[C@H]2O)cc(-c2cccc(F)c2)c1CCNC(C)=O` the inhibition [4] was “Active”.

For `COc1ccccc1COC1CCC(Oc2cc(-c3cccc(F)c3)c(CCNC(C)=O)cc2C)CC1` (configuration not stated), the inhibition [2] was “inactive”.

For `CC(=O)Nc1cc2ccc(OCc3ccccc3Br)c(C)c2oc1=O`, the inhibition [1] was “inactive”.
